Data set [1] has as its system Rattus norvegicus. Kind of data set: Organ distribution in rat blood 30 minutes after intravenous injection. Format: ADME, organism-based. Conditions: in vivo, 0.5 h. Put shortly:
(§1)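 Male Sprague-Dawley rats (220-300 g) given 0.2 mL Se-75 labeled compound (0.5-2.0 μCi) iv via femoral vein under light ether anesthesia; killed under ether by heart removal at set times; organs excised and counted in a well counter. Percent dose per organ from comparison with diluted aliquots of injected dose; blood and muscle totals assume 7% and 40% of body weight. Average of two or three rats, with range.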

In data set [2] the test system is Rattus norvegicus. Kind of data set: Organ distribution in rat kidney 2 minutes after intravenous injection. It is filed as ADME, organism-based. Conditions: in vivo. Summed up:
as §1

Data set [3] relates to Rattus norvegicus. Kind of data set: Organ distribution in rat liver 2 minutes after intravenous injection. The following applies: in vivo. Format: ADME, organism-based. Put shortly: as §1
Data set [4] concerns Rattus norvegicus. As to the kind of experiment: Organ distribution in rat muscle 2 minutes after intravenous injection. It is filed as ADME, organism-based, Muscle tissue. The following applies: in vivo. Put shortly:
as §1

In data set [5] the test system is Rattus norvegicus. As to the kind of experiment: Organ distribution in rat muscle 30 minutes after intravenous injection. The following applies: in vivo, 0.5 h. It is filed as ADME, organism-based, Muscle tissue. Put shortly:
as §1

The subject of data set [6] is Rattus norvegicus. Kind of data set: Organ distribution in rat brain 2 minutes after intravenous injection. Format: ADME, organism-based. The following applies: in vivo. Put shortly:
as §1

Data set [7] concerns Rattus norvegicus. As to the kind of experiment: Organ distribution in rat lung 2 hr after intravenous injection. Format: ADME, organism-based. Conditions: in vivo. Put shortly: as §1
Data set [8] has as its system Rattus norvegicus. Kind of data set: Organ distribution in rat brain 30 minutes after intravenous injection. Format: ADME, organism-based. The following applies: in vivo, 0.5 h. Put shortly: as §1
Data set [9] concerns Rattus norvegicus. As to the kind of experiment: Organ distribution in rat lung 30 minutes after intravenous injection. It is filed as ADME, organism-based. Conditions: in vivo, 0.5 h. Put shortly:
as §1

For data set [10], the system named is Rattus norvegicus. As to the kind of experiment: Organ distribution in rat heart 30 minutes after intravenous injection. Conditions: in vivo, 0.5 h. It is filed as ADME, organism-based. Summed up:
as §1

Data set [11] has as its system Rattus norvegicus. Kind of data set: Organ distribution in rat heart 2 minutes after intravenous injection. It is filed as ADME, organism-based. The following applies: in vivo. Put shortly:
as §1

Data set [12] relates to Rattus norvegicus. Kind of data set: Organ distribution in rat kidney 2 hr after intravenous injection. It is filed as ADME, organism-based. Conditions: in vivo. Summed up: as §1
Data set [13] deals with Rattus norvegicus. Kind of data set: Organ distribution in rat lung 2 minutes after intravenous injection. It is filed as ADME, organism-based. The following applies: in vivo. Summed up: as §1
Data set [14] deals with Rattus norvegicus. As to the kind of experiment: Organ distribution in rat blood 2 minutes after intravenous injection. It is filed as ADME, organism-based. Conditions: in vivo. Summed up: as §1
The test system of data set [15] is Rattus norvegicus. As to the kind of experiment: Organ distribution in rat kidney 30 minutes after intravenous injection. Format: ADME, organism-based. The following applies: in vivo, 0.5 h. Summed up:
as §1

Data set [16] concerns Rattus norvegicus. Kind of data set: Organ distribution in rat blood 2 hr after intravenous injection. It is filed as ADME, organism-based. Conditions: in vivo. Put shortly:
as §1

Data set [17] deals with Rattus norvegicus. As to the kind of experiment: Organ distribution in rat heart 2 hr after intravenous injection. It is filed as ADME, organism-based. The following applies: in vivo. Summed up:
as §1

Data set [18] has as its system Rattus norvegicus. Kind of data set: Organ distribution in rat brain 2 hr after intravenous injection. Conditions: in vivo. Format: ADME, organism-based. Summed up:
as §1

Data set [19] concerns Rattus norvegicus. Kind of data set: Organ distribution in rat muscle 2 hr after intravenous injection. Format: ADME, organism-based, Muscle tissue. Conditions: in vivo. Put shortly: as §1
Data set [20] relates to Rattus norvegicus. Kind of data set: Organ distribution in rat liver 30 minutes after intravenous injection. Format: ADME, organism-based. Conditions: in vivo, 0.5 h. Put shortly:
as §1

The test system of data set [21] is Rattus norvegicus. As to the kind of experiment: Organ distribution in rat liver 2 hr after intravenous injection. Format: ADME, organism-based. Conditions: in vivo. Summed up:
as §1

The subject of data set [22] is Rattus norvegicus. As to the kind of experiment: Organ distribution in rat blood 30 min after intravenous injection. Format: ADME, organism-based. The following applies: in vivo, 0.5 h. Summed up:
as §1

The results in this text go back to ChEMBL document CHEMBL1121543, “Synthesis of selenium-75 labeled tertiary diamines: new brain imaging agents” (J Med Chem, 1980).

Each structure is given as a SMILES string.

Take `C1CCN(CC[Se]CCN2CCCCC2)CC1`: the Dose/organ with Rattus norvegicus [1] is recorded as 0.87%; in the data set with Rattus norvegicus [2], 7.14%; with Rattus norvegicus [3], 12%; in the data set on Rattus norvegicus [4], 7.39%; in the data set on Rattus norvegicus [5], 13.4%; in the data set with Rattus norvegicus [6], 1.09%. In addition, the Dose/organ in the data set with Rattus norvegicus [7] is listed as 0.85%; in the data set on Rattus norvegicus [8], 1.49%; in the data set on Rattus norvegicus [9], 2.83%; in the data set on Rattus norvegicus [10] it was 0.89%; with Rattus norvegicus [11], 3.04%; in the data set with Rattus norvegicus [12], 2.89%. For the same molecule, the Dose/organ in the data set with Rattus norvegicus [13] is listed as 20%; in the data set on Rattus norvegicus [14], 4.58%; with Rattus norvegicus [15] it was 9.21%; in the data set on Rattus norvegicus [16], 0.65%; in the data set with Rattus norvegicus [17] it was 0.19%; in the data set with Rattus norvegicus [18], 1.63%. Besides, the Dose/organ was determined as 12% in the data set on Rattus norvegicus [19], 14.3% in the data set with Rattus norvegicus [20] and 15.9% with Rattus norvegicus [21].

Take `C1CN(CC[Se]CCN2CCOCC2)CCO1`: the Dose/organ with Rattus norvegicus [1] is 2.82%; with Rattus norvegicus [2], 9.89%; in the data set on Rattus norvegicus [3] it was 18.3%; in the data set with Rattus norvegicus [4] it was 10.5%; in the data set on Rattus norvegicus [5], 14.4%; in the data set with Rattus norvegicus [6], 3.19%. The Dose/organ is listed as 0.94% in the data set on Rattus norvegicus [7]; 1.53% in the data set with Rattus norvegicus [8]; 1.79% in the data set on Rattus norvegicus [9]; 0.22% with Rattus norvegicus [10]; 0.45% with Rattus norvegicus [11]; 3.42% with Rattus norvegicus [12]. For the same molecule, the Dose/organ in the data set with Rattus norvegicus [13] worked out at 2.77%; in the data set with Rattus norvegicus [14], 3.13%; with Rattus norvegicus [15], 4.03%; in the data set on Rattus norvegicus [16], 2.46%; in the data set with Rattus norvegicus [17], 0.18%; in the data set on Rattus norvegicus [18], 0.56%. Also, the results for the Dose/organ in the data set with Rattus norvegicus [19], with Rattus norvegicus [20] and in the data set with Rattus norvegicus [21] were 17.7%, 23.2% and 21.7%, respectively.

`CC(C)N(CC[Se]CCN(C(C)C)C(C)C)C(C)C`: the Dose/organ with Rattus norvegicus [1] is recorded as 1.17%; in the data set on Rattus norvegicus [2], 11.4%; in the data set on Rattus norvegicus [3] it was 11.9%; in the data set with Rattus norvegicus [4], 9.88%; with Rattus norvegicus [5] it was 14.2%; with Rattus norvegicus [6] it was 0.25%. Further, the Dose/organ with Rattus norvegicus [7] was found to be 1.11%; in the data set on Rattus norvegicus [8], 0.33%; in the data set on Rattus norvegicus [9] it was 3.44%; in the data set with Rattus norvegicus [10], 0.55%; with Rattus norvegicus [11] it was 2.35%; in the data set on Rattus norvegicus [12] it was 2.28%. Also, the Dose/organ turned out to be 11.2% in the data set with Rattus norvegicus [13]; 2.96% in the data set on Rattus norvegicus [14]; 6.19% with Rattus norvegicus [15]; 1.04% in the data set on Rattus norvegicus [16]; 0.3% with Rattus norvegicus [17]; 0.35% with Rattus norvegicus [18]. Moreover, the results for the Dose/organ in the data set on Rattus norvegicus [19], in the data set on Rattus norvegicus [20] and with Rattus norvegicus [21] were 15%, 16% and 13.1%, respectively.

`CN(C)CC[Se]CCN(C)C`: the Dose/organ in the data set on Rattus norvegicus [2] was 9.46%; with Rattus norvegicus [3], 12.82%; in the data set with Rattus norvegicus [4] it was 14.1%; in the data set on Rattus norvegicus [5] it was 11.8%; in the data set with Rattus norvegicus [6], 0.49%; in the data set on Rattus norvegicus [7], 4.74%. In addition, the Dose/organ with Rattus norvegicus [8] worked out at 0.49%; in the data set with Rattus norvegicus [9], 5.77%; in the data set with Rattus norvegicus [10] it was 0.81%; in the data set on Rattus norvegicus [11], 2.21%; with Rattus norvegicus [12] it was 3.92%; with Rattus norvegicus [13], 11.36%. The Dose/organ with Rattus norvegicus [14] was 2.82%; with Rattus norvegicus [15], 5.6%; in the data set on Rattus norvegicus [16], 0.53%; in the data set on Rattus norvegicus [17] it was 0.54%; in the data set with Rattus norvegicus [18] it was 0.71%; in the data set on Rattus norvegicus [22] it was 0.74%. Further, the Dose/organ came to 15.2% in the data set with Rattus norvegicus [19], 15.1% in the data set on Rattus norvegicus [20] and 12.2% in the data set on Rattus norvegicus [21].

`C[N+](C)(C)CC[Se]CC[N+](C)(C)C`: the Dose/organ with Rattus norvegicus [1] is 5.16%; in the data set on Rattus norvegicus [5] it was 9.52%; in the data set with Rattus norvegicus [7] it was 0.2%; in the data set on Rattus norvegicus [8], 0.06%; with Rattus norvegicus [9], 0.63%; in the data set on Rattus norvegicus [10], 0.15%. Moreover, the Dose/organ in the data set on Rattus norvegicus [12] is 2.75%; in the data set on Rattus norvegicus [15] it was 6.01%; in the data set on Rattus norvegicus [16] it was 0.36%; with Rattus norvegicus [17] it was 0.05%; in the data set with Rattus norvegicus [18] it was 0.06%; in the data set with Rattus norvegicus [19] it was 5.48%. The results for the Dose/organ in the data set on Rattus norvegicus [20] and in the data set with Rattus norvegicus [21] were 5.74% and 3.04%, respectively.
